Measured values reported in ChEMBL document CHEMBL1135865, “Novel guanidine-based inhibitors of inosine monophosphate dehydrogenase” (Bioorg Med Chem Lett, 2002).

Target: T1, Inosine-5'-monophosphate dehydrogenase 2 (Homo sapiens, UniProt P12268)
Test: The compound was tested for it's in vitro inhibitor potency against inosine monophosphate dehydrogenase II (IMPDH II)
Summary of the method: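 Human type II IMPDH purified from E. coli expressing the gene; 40 nM enzyme, 400 µM IMP, 2 mM DTT in 0.1 M Tris, 0.1 M KCl, 3 mM EDTA pH 8.0; final DMSO 2.5%. Started with NAD (final 400 µM); after 2 h at 25 °C, NADH read at 340 nm. IC50 for 50% inhibition of NADH accumulation from 4-parameter logistic fit.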

| IC50 [µM] | Compound |
| --- | --- |
| > 3 | COc1cc(N=C(N)Nc2cccc(C)c2)ccc1-c1cnco1 |
| 0.11 | COc1cc(N/C(=N/C#N)Nc2cccc(CNC(=O)OCC3CCOC3)c2)ccc1-c1cnco1 (stereo not drawn) |

Target: T1, Inosine-5'-monophosphate dehydrogenase 2
Test: In vitro inhibition of Inosine-5'-monophosphate dehydrogenase 2.
Summary of the method: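 Human type II IMPDH purified from E. coli expressing the gene; 40 nM enzyme, 400 µM IMP, 2 mM DTT in 0.1 M Tris, 0.1 M KCl, 3 mM EDTA pH 8.0; final DMSO 2.5%. Started with NAD (final 400 µM); after 2 h at 25 °C, NADH read at 340 nm.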

| IC50 [µM] | Compound |
| --- | --- |
| 0.25 | COc1cc(NC(=NC#N)Nc2ccccc2)ccc1-c1cnco1 |
| 0.66 | CON/C(=N\c1ccc(-c2cnco2)c(OC)c1)Nc1cccc(C)c1 |
| 2.2 | COc1cc(NC(=NC#N)Nc2ccccc2C)ccc1-c1cnco1 |
| > 3 | CN/C(=N\c1ccc(-c2cnco2)c(OC)c1)Nc1cccc(C)c1 |
| 1.5 | COc1cc(N/C(=N/C#N)Nc2ccc(C)cc2)ccc1-c1cnco1 |
| 0.016 | COc1cc(N/C(=N/c2cccc(C/N=C(\NC#N)Oc3ccccc3)c2)NC#N)ccc1-c1cnco1 |
| 0.34 | COc1cc(NC(=NC#N)Nc2cccc(CNC(=O)O[C@H]3CCOC3)c2)ccc1-c1cnco1 |
| > 1 | COc1cc(N=C(NC(C)=O)Nc2cccc(C)c2)ccc1-c1cnco1 |
| 0.33 | COc1cc(NC(=N)NC#N)ccc1-c1cnco1 |
| 0.38 | COc1cc(NC(=NC#N)Nc2cccc(OCCOc3ccccc3)c2)ccc1-c1cnco1 |
| 0.32 | COc1cc(N/C(=N/c2cccnc2)NC#N)ccc1-c1cnco1 |
| 0.34 | COc1cc(NC(=NC#N)Nc2ccccn2)ccc1-c1cnco1 |
| 0.24 | COc1cc(NC(=NC#N)Nc2cccc(C)c2)ccc1-c1cnco1 |
| 0.18 | COc1cc(NC(=NC#N)Nc2cccc(CNC(=O)NCC3CCCO3)c2)ccc1-c1cnco1 (stereo not drawn) |
| 0.74 | CCOC(=O)N=C(Nc1cccc(C)c1)Nc1ccc(-c2cnco2)c(OC)c1 |
| 0.8 | COc1cc(N=C(N)NC(=O)c2ccccc2)ccc1-c1cnco1 |
| 0.28 | COc1cc(N/C(=N/c2cccc(CO)c2)NC#N)ccc1-c1cnco1 |
| 1.1 | COc1cc(NC(=NC#N)NCc2cccc(C)c2)ccc1-c1cnco1 |
| 0.13 | CCCCNC(=O)c1cccc(NC(=NC#N)Nc2ccc(-c3cnco3)c(OC)c2)c1 |

| Compound | IC50 [µM] |
| --- | --- |
| COc1cc(NC(=O)Nc2cccc(C)c2)ccc1-c1cnco1 | 0.019 |

Tested on: CCRF-CEM
Test: Inhibitory concentration against human T-lymphoblast CEM cell line (ATCC) by CEM proliferation assay.
Format: functional, cell-based
Summary of the method: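 CEM human T-lymphoblasts in RPMI 1640 with 10% heat-inactivated FBS plus penicillin/streptomycin, seeded 3000 cells/well with 0.5% DMSO. Compounds tested in triplicate from 10 uM top final concentration, 3-fold serial dilutions. Cells held 72 h in 5% CO2 humidified atmosphere. Viability measured by Alamar Blue (10% v/v, final 5 h), fluorescence at 530/590 nm.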

| IC50 [µM] | Compound |
| --- | --- |
| 0.41 | COc1cc(N/C(=N/c2cccc(C/N=C(\NC#N)Oc3ccccc3)c2)NC#N)ccc1-c1cnco1 |
